Published values of several laboratories.
Protocols differ between the studies behind these lines.
HDAC9: Histone deacetylase 9 (HDAC9, Homo sapiens, UniProt Q9UKV0)
PKN1: Serine/threonine-protein kinase N1 (PKN1, Homo sapiens, UniProt Q16512)
ADRB1: Beta-1 adrenergic receptor (ADRB1, Homo sapiens, UniProt P08588)

Compound | target | effect on | action | method | tested at | measurement | result
O=C(NO)c1cncc(OS(=O)(=O)Oc2ccc(-n3ccnc3)cc2)c1 | HDAC9 | enzyme activity | inhibitor | fluorescence | 10 µM | inhibition | 49%
COc1cc(-c2cncc3c2CN(C)Cc2cc(N4CCNCC4)ccc2-3)cc(OC)c1OC | PKN1 | enzyme activity | inhibitor |  | 1 µM | remaining activity | 102%
O=C(O)CNc1cccc(CN(Cc2ccc(-n3cccn3)cc2)S(=O)(=O)c2cccnc2)n1 | ADRB1 | ligand displacement |  | radioligand | 10 µM | inhibition | 2%
O=C(NO)c1cc(F)cc(OS(=O)(=O)Oc2ccccc2)c1 | HDAC9 | enzyme activity | inhibitor | fluorescence | 10 µM | inhibition | 33%
Cc1cc([C@@H](C)Nc2ccccc2C(=O)O)c2nc(N3CCC(F)(F)CC3)c(C#N)c(=O)n2c1 | NUAK family SNF1-like kinase 2 (NUAK2, Homo sapiens, UniProt Q9H093) | binding |  | competition with immobilised ligand | 10 µM | remaining binding | 70%
C[C@H]1O[C@H](O[C@H]2[C@H](O)[C@@H](O)[C@@H](O[C@H]3[C@H](O)[C@@H](O)C(O)O[C@@H]3CO)O[C@@H]2CO)[C@H](O)[C@@H](O)[C@@H]1N[C@H]1C=C(CO)[C@@H](O)[C@H](O)[C@H]1O (some centres unmarked) | Pancreatic alpha-amylase (Homo sapiens, UniProt P04746) | enzyme activity | inhibitor |  | 200 µg/mL | inhibition | 97.5%
C=CC(=O)N1CCC(COCC(=O)N2CCN(c3nc(-c4cnc(N)nc4C(F)F)nc(N4CCOC[C@@H]4C)n3)CC2)CC1 | PKN1 | binding |  | competition with immobilised ligand | 1 µM | remaining binding | 100%
CC(C)OC(=O)CNc1cccc(CN(Cc2ccc(-n3cccn3)cc2)S(=O)(=O)c2cccnc2)n1 | ADRB1 | ligand displacement |  | radioligand | 10 µM | inhibition | 0%
N=c1c[n+](N2CCOCC2)[n-]o1 | NAD-dependent protein deacylase sirtuin-5, mitochondrial (SIRT5, Homo sapiens, UniProt Q9NXA8) | enzyme activity | inhibitor |  |  | KI (inactivation) | 4 µM
O=C(/C=C/c1cccc(OS(=O)(=O)Oc2ccc(C(F)(F)F)cc2)c1)NO | HDAC9 | enzyme activity | inhibitor | fluorescence | 10 µM | inhibition | 13%
CNc1ncc2c(/C=C/C(=O)N3CCC(OC)CC3)nn(Cc3cccc(C(F)(F)F)c3)c2n1 | Cyclin-dependent kinase 18, with cyclin Y (CDK18, Homo sapiens, UniProt Q07002) | enzyme activity | inhibitor | radiometric | 1 µM | remaining activity | 99%
